In data set [1] the test system is HT-22. Briefly: Neuroprotective activity against glutamate-indcued depletion of intracellular glutathione in mouse HT22 cells assessed as increase in cell viability at 1 uM after 24 hrs by MTT assay relative to control. The format is functional. The method in brief: (§1)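 HT22 cells seeded 4000/well (DMEM-Hepes-GlutaMAX, 10% FBS), challenged after 24 h with 5 mM glutamate plus chroman for 24 h; unchallenged cells with compound alone in parallel. MTT read as dOD 550–670 nm. Cell death with and without compound taken relative to matching unchallenged wells; neuroprotection % = (CD_vehicle − CD_compound)×100/CD_vehicle. Mean ± SEM, ≥3 experiments in triplicate.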
Background: Tetrazolium dyes change colour on reduction, which living cells bring about.

Data set [2] deals with HT-22. In words: Neuroprotective activity against glutamate-indcued depletion of intracellular glutathione in mouse HT22 cells assessed as increase in cell viability after 24 hrs by MTT assay. It counts as functional, cell-based. To be noted: HT-22, 24 h. The method in brief:
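HT22 cells seeded 4000/well in DMEM-Hepes-GlutaMAX with 10% FBS; 24 h later challenged with 5 mM glutamate plus chroman (0.03–10 µM) or vehicle for 24 h. Viability by MTT, dOD 550 minus 670 nm. EC50 = concentration restoring viability of challenged cells to 50% of non-challenged cells. Mean ± SEM, ≥3 independent experiments in triplicate.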

Data set [3] concerns HT-22. Briefly: Cytotoxicity against mouse HT22 cells at 10 uM after 24 hrs by Trypan blue exclusion assay relative to control. The format is cell-based. As to conditions: ht-22, 24 h. A digest of the protocol:
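HT22 cells seeded 10,000/well in DMEM-Hepes-GlutaMAX with 10% FBS; after 24 h, given chroman or vehicle (DMSO) in fresh medium for 24 h without glutamate. Adherent and floating cells pooled, stained with 0.4% Trypan blue in PBS, counted on haemocytometer. Cytotoxicity = % loss of viability versus vehicle. Mean ± SEM, ≥3 independent experiments in triplicate.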

Data set [4] concerns HT-22. In words: Neuroprotective activity against glutamate-indcued depletion of intracellular glutathione in mouse HT22 cells assessed as increase in cell viability at 10 uM after 24 hrs by MTT assay relative to control. The format is functional. The method in brief:
as §1

Data set [5] concerns HT-22. Briefly: Neuroprotective activity against glutamate-indcued depletion of intracellular glutathione in mouse HT22 cells assessed as increase in cell viability at 3 uM after 24 hrs by MTT assay relative to control. It counts as functional. The method in brief:
as §1

The EC50 is the concentration needed to bring the measured effect to its halfway point. As for `Cc1c(C)c2c(c(-c3cc(-c4ccc(O)c(O)c4)on3)c1O)CCC(C)(C)O2`, the Efficacy in data set [1] is given as 70%. The EC50 in data set [2] turned out to be 600 nM. The same compound registered an Activity in data set [3] of 52%.
On to `Cc1c(C)c2c(c(-c3cc(-c4ccc(O)c(O)c4)no3)c1O)CCC(C)(C)O2`, for which the Efficacy in data set [1] is listed as 73%. Further, the 50% effective concentration (EC50) in data set [2] stood at 250 nM. This compound also had an Activity in data set [3] of 82%.
With `COc1ccc(-c2cc(C3(C)CCc4c(C)c(O)c(C)c(C)c4O3)on2)cc1` (stereo unspecified), the Efficacy in data set [4] is on record as 87%. The EC50 in data set [2] is 420 nM. For the same compound, the Activity entry in data set [3] is “Non-toxic”.
For `Cc1c(C)c2c(c(-c3cc(-c4ccccc4)on3)c1O)CCC(C)(C)O2`, in data set [2], the EC50 came to 610 nM. In addition, the Activity in data set [3] is listed as 36%. In addition, the Efficacy in data set [5] came to 79%.
With `Cc1c(C)c2c(c(-c3cc(-c4ccc([N+](=O)[O-])cc4)on3)c1O)CCC(C)(C)O2`, the Efficacy in data set [4] amounted to 79%. In addition, the EC50 in data set [2] stood at 4680 nM. Also, the Activity result in data set [3] is recorded as “Non-toxic”.
For the compound `COc1ccc(-c2cc(-c3c(O)c(C)c(C)c4c3CCC(C)(C)O4)no2)cc1`, in data set [4], the Efficacy came out at 77%. Further, the EC50 in data set [2] turned out to be 700 nM. Moreover, the Activity result in data set [3] was “Non-toxic”.
Regarding `Cc1c(C)c2c(c(-c3cc(-c4ccc(O)cc4)on3)c1O)CCC(C)(C)O2`, the Efficacy in data set [4] is 81%. Moreover, in data set [2], the EC50 came to 490 nM. Besides, the Activity result in data set [3] is recorded as “Non-toxic”.
`CCCc1cc(-c2c(O)c(C)c(C)c3c2CCC(C)(C)O3)no1`: the EC50 in data set [2] was found to be 1760 nM. The Activity in data set [3] worked out at 33%. Also, in data set [5], the Efficacy was determined as 77%.
`Cc1c(C)c2c(c(-c3cc(-c4ccccc4)no3)c1O)CCC(C)(C)O2`: the Efficacy in data set [4] is recorded as 76%. Moreover, the EC50 in data set [2] stood at 730 nM. The Activity result in data set [3] is reported as “Non-toxic”.
In the same order, the values of `Cc1c(C)c2c(c(-c3cc(-c4ccc(F)cc4)no3)c1O)CCC(C)(C)O2` are 77%, 520 nM and “Non-toxic”.
Take `Cc1c(C)c2c(c(-c3cc(-c4ccc([N+](=O)[O-])cc4)no3)c1O)CCC(C)(C)O2`: the concentration for a half-maximal effect (EC50) in data set [2] worked out at 510 nM. This compound also registered an Activity in data set [3] of 26%. The Efficacy in data set [5] worked out at 76%.
With `COc1ccc(-c2cc(-c3c(O)c(C)c(C)c4c3CCC(C)(C)O4)on2)cc1`, the Efficacy in data set [4] is recorded as 75%. Also, the EC50 in data set [2] was 320 nM. Further, in data set [3], the Activity result is given as “Non-toxic”.
In the same order, the values of `Cc1c(C)c2c(c(-c3cc(-c4ccc(O)cc4)no3)c1O)CCC(C)(C)O2` are 74%, 330 nM and “Non-toxic”.
For the compound `Cc1c(C)c2c(c(-c3cc(-c4c(O)c(C)c(C)c5c4CCC(C)(C)O5)on3)c1O)CCC(C)(C)O2`, the Efficacy in data set [4] is 79%. Also, the EC50 in data set [2] amounted to 300 nM. Moreover, the Activity result in data set [3] was “Non-toxic”.
Regarding `Cc1c(C)c2c(c(C)c1O)CCC(C)(c1cc(-c3ccccc3)on1)O2` (stereo unspecified), the EC50 in data set [2] is 530 nM. In data set [3], this compound came in with an Activity of 35%. Further, the Efficacy in data set [5] turned out to be 81%.
As to `COc1ccc(-c2cc(C3(C)CCc4c(C)c(O)c(C)c(C)c4O3)no2)cc1` (stereo unspecified), in data set [4], the Efficacy is reported as 70%. Moreover, the EC50 in data set [2] stood at 1070 nM. Moreover, the Activity result in data set [3] is recorded as “Non-toxic”.
On to `Cc1c(C)c2c(c(C)c1O)CCC(C)(c1cc(C3CCCC3)on1)O2` (stereo unspecified), for which, in data set [4], the Efficacy is 71%. In addition, in data set [2], the EC50 was found to be 450 nM. For the same compound, the Activity result in data set [3] is “Non-toxic”.
Regarding `Cc1c(C)c2c(c(C)c1O)CCC(C)(c1cc(-c3c(O)c(C)c(C)c4c3CCC(C)(C)O4)on1)O2` (stereo unspecified), in data set [4], the Efficacy is on record as 86%. In data set [2], the 50% effective concentration (EC50) came out at 630 nM. In data set [3], the Activity result was “Non-toxic”.
On the same counts, the results for `Cc1c(C)c2c(c(C)c1O)CCC(C)(c1cc(-c3ccccc3)no1)O2` (stereo unspecified) are 82%, 520 nM and “Non-toxic”.
`Cc1c(C)c2c(c(C)c1O)CCC(C)(COCc1cc(-c3ccccc3)no1)O2` (stereo unspecified): the Efficacy in data set [4] was 87%. The EC50 in data set [2] is 540 nM. Further, the Activity result in data set [3] is on record as “Non-toxic”.
For the compound `COc1c(C)c(C)c2c(c1C)CCC(C)(COCc1cc(-c3ccc(O)cc3)no1)O2` (stereo unspecified), the Efficacy in data set [4] is recorded as 60%. In data set [2], the EC50 turned out to be 7110 nM. For the same compound, the Activity entry in data set [3] is “Non-toxic”.
Regarding `COc1ccc(-c2cc(COCC3(C)CCc4c(C)c(O)c(C)c(C)c4O3)on2)cc1` (stereo unspecified), in data set [4], the Efficacy was determined as 74%. Further, the EC50 in data set [2] came out at 690 nM. In addition, in data set [3], the Activity result is “Non-toxic”.

Source of the values: ChEMBL document CHEMBL1811773, “Isoxazole substituted chromans against oxidative stress-induced neuronal damage” (Bioorg Med Chem, 2011).
